Test results as given in ChEMBL document CHEMBL1157103, “Structure and anti-TB activity of trachylobanes from the liverwort Jungermannia exsertifolia ssp. cordifolia” (2010).
In brackets after ≈: the same amount, converted by molar mass.

System: Mycobacterium tuberculosis
Experiment: Antituberculosis activity against Mycobacterium tuberculosis H37Rv ATCC 27294 after 7 to 10 days by microplate alamar blue assay
Format: functional
Summary of the method: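 Microdilution in 96-well format. Test materials were incubated with virulent M. tuberculosis H37Rv for 7–10 days at 0.1 to 128 μg/mL. Growth was read fluorometrically with Alamar Blue. MIC90 and percent inhibition were calculated against a 1:10 dilution of the inoculum. Rifampin served as the positive control and DMSO as the negative control.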

| Structure (SMILES) | MIC90 |
| --- | --- |
| CC(=O)O[C@@H]1CC[C@@]2(C)[C@@H]3C[C@@H]4[C@H]5C[C@@]3(CC[C@@H]2[C@@]1(C)C=O)C[C@@]45C | > 371 µM |
| CC(=O)OC[C@]1(C)[C@H]2CC[C@@]34C[C@@H]5[C@@H](C[C@H]3[C@]2(C)CC[C@H]1O)[C@]5(C)C4 | > 370 µM |
| CC1(C)[C@H](O)CC[C@]2(C)[C@@H]1CC[C@@]13C[C@@H]4[C@@H](C[C@H]12)[C@]4(C(=O)O)C3 | > 402 µM |
| CC(=O)OC[C@@]1(C(=O)O)[C@H](OC(C)=O)CC[C@@]2(C)[C@@H]3C[C@@H]4[C@H]5C[C@@]3(CC[C@@H]21)C[C@@]45C | > 306 µM |
| CC(=O)O[C@@H]1CC[C@]2(C)[C@H](CC[C@@]34C[C@@H]5[C@@H](C[C@H]32)[C@]5(C)C4)[C@@]1(C)CO | > 370 µM |
| CC(=O)O[C@@H]1CC[C@]2(C)[C@H](CC[C@@]34C[C@@H]5[C@@H](C[C@H]32)[C@]5(C)C4)C1(C)C | 337 µM (≈ 111 µg/mL) |
| CC1(C)CCC[C@]2(C)[C@@H]1CC[C@@]13C[C@@H]4[C@@H](C[C@H]12)[C@]4(C=O)C3 | 85 µM (≈ 24.3 µg/mL) |
| CC1(C)CCC[C@]2(C)[C@@H]1CC[C@@]13C[C@@H]4[C@@H](C[C@H]12)[C@]4(CO)C3 | 446 µM (≈ 129 µg/mL) |
| CC(=O)O[C@@H]1CC[C@@]2(C)[C@@H]3C[C@@H]4[C@H]5C[C@@]3(CC[C@@H]2[C@]1(C)C=O)C[C@@]45C | > 371 µM |
| CC(=O)O[C@@H]1CC[C@]2(C)[C@H](CC[C@@]34C[C@@H]5[C@@H](C[C@H]32)[C@]5(C)C4)[C@]1(C)CO | 171 µM (≈ 59.3 µg/mL) |
| CC1(C)[C@H](O)CC[C@]2(C)[C@@H]1CC[C@@]13C[C@@H]4[C@@H](C[C@H]12)[C@]4(C)C3 | 212 µM (≈ 61.2 µg/mL) |
| CC1(C)C(=O)CC[C@@]2(C)[C@@H]3C[C@@H]4[C@@H]5C[C@@]3(CC[C@@H]12)C[C@@]45C | 173 µM (≈ 49.6 µg/mL) |
| CO[C@H]1/C=C/O[C@@]2(C)Oc3c(C)c(O)c4c(O)c(c(/C=N/N5CCN(C)CC5)c(O)c4c3C2=O)NC(=O)/C(C)=C\C=C\[C@H](C)[C@H](O)[C@@H](C)[C@@H](O)[C@@H](C)[C@H](OC(C)=O)[C@@H]1C [RIFAMPIN] | < 0.15 µM |
